Source: ChEMBL document CHEMBL4312006, “A novel chalcone derivative as Nrf2 activator attenuates learning and memory impairment in a scopolamine-induced mouse model” (Eur J Med Chem, 2020)

Columns and labels:
[1] = Stability in human plasma assessed as compound remaining after 30 mins; type: ADME, cell-free; settings: read-out: Stability
CYP2C19 = CYP2C19 (Homo sapiens, UniProt P33261); experiment: Inhibition of CYP2C19 (unknown origin) assessed as remaining activity relative to control; type: ADME
Keap1/Nrf2 = Keap1/Nrf2 (Homo sapiens, UniProt Q14145+Q16236); experiment: (§1) Activation of NRF2 in human U2OS cells co-expressing Keap1 (unknown origin) assessed as induction of NRF2 translocation to nucleus incubated for 6 hrs by beta-galactosidase based chemiluminescent assay; type: cell-based
How it was run: (§2)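 PathHunter U2OS cells engineered to co-express enzyme donor-tagged NRF2 and nuclear-localized enzyme acceptor; Nrf2 nuclear translocation reconstitutes β-galactosidase. Cells in 96-well plates exposed to a range of compound concentrations for 6 h at room temperature (20–23 °C), then 1 h with detection reagent in the dark; chemiluminescence (RLU) read. EC50 from concentration-response curve, mean ± SEM, triplicate.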

[2] = target: Keap1/Nrf2 (Homo sapiens) (UniProt Q16236+Q14145); experiment: as §1; type: cell-based; how it was run: as §2
[3] = Stability in human liver microsomes assessed as compound remaining after 30 mins; type: ADME, Microsome; settings: read-out: Stability
[4] = target: T1, Nuclear factor erythroid 2-related factor 2 (Mus musculus) (UniProt Q60795); experiment: Activation of NRF2 in mouse BV2 cells assessed reduction in LPS-stimulated IL-6 level preincubated for 3 hrs followed by LPS stimulation for 24 hrs by ELISA; type: cell-based
T1 sequence (whole entry): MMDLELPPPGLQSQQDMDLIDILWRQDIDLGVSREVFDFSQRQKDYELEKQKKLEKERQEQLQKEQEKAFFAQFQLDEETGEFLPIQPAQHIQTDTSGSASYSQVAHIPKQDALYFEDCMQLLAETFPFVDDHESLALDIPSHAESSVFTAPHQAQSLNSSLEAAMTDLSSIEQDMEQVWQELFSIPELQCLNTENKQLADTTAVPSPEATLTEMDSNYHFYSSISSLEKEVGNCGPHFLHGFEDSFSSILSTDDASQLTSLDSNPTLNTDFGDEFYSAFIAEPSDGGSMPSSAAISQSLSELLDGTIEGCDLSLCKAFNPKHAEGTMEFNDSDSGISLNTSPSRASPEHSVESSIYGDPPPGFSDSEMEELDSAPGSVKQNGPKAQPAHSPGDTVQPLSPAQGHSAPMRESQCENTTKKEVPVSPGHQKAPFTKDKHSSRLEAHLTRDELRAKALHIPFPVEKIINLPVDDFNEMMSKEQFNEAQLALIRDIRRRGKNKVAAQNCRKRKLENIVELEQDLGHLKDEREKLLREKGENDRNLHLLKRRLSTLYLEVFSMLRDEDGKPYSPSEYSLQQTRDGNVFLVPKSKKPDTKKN
How it was run: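 BV-2 cells pre-incubated with a range of compound concentrations for 3 h, then stimulated with 0.2 μg/mL LPS for 24 h. TNF-α or IL-6 in the culture medium quantified by sandwich ELISA kits. Compared with LPS-treated control by one-way ANOVA with Dunnett's test.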

CYP2D6 = CYP2D6 (Homo sapiens, UniProt P10635); experiment: Inhibition of CYP2D6 (unknown origin) assessed as remaining activity relative to control; type: ADME
[5] = target: T1, Nuclear factor erythroid 2-related factor 2 (Mus musculus); experiment: Activation of NRF2 in mouse BV2 cells assessed as increase in GCLM protein expression at 10 uM incubated for 12 hrs by Western blot analysis; type: cell-based
How it was run: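 BV-2 cells washed in ice-cold PBS and lysed on ice for 40 min in RIPA buffer with protease inhibitors. Nuclear fractions prepared separately. 10 μg protein run on SDS-PAGE and blotted to PVDF. Membranes blocked in 5% skim milk/TBST and probed overnight at 4 °C for Nrf2, HO-1, GCLM or SOD1. HRP secondary with ECL detection. Band densities normalised to Lamin B1 or β-actin.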

[6] = target: T1, Nuclear factor erythroid 2-related factor 2 (Mus musculus); experiment: Activation of NRF2 in mouse BV2 cells assessed as inhibition of LPS-stimulated iNOS expression at 10 uM preincubated for 3 hrs followed by LPS stimulation for 24 hrs by Western blot analysis relative to control; type: cell-based; design: scale not given: the % may be the effect or the level left
How it was run: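 LPS-stimulated BV-2 cells pretreated with compound for 3 h. iNOS immunoblot (1:500) on 10 μg RIPA lysate protein, detected by ECL. Densities normalised to β-actin or Lamin B1 and compared with LPS-treated control.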

Sequence of CYP2D6 (P10635 whole entry): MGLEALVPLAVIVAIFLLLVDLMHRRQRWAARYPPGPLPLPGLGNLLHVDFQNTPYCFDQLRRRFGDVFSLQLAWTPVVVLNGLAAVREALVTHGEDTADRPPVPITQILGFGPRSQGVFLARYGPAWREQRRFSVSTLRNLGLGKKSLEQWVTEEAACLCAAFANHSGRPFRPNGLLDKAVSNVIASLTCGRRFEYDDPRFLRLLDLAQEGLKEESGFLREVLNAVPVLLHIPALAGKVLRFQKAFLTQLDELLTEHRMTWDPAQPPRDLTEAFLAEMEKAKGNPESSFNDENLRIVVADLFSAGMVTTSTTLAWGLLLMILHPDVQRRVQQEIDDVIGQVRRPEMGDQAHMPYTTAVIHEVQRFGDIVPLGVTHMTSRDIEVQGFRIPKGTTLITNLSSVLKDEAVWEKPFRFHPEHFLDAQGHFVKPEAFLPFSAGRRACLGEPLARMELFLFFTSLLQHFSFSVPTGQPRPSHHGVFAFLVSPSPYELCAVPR
Sequence of Keap1/Nrf2 (Homo sapiens) (Q14145 whole entry, looked up): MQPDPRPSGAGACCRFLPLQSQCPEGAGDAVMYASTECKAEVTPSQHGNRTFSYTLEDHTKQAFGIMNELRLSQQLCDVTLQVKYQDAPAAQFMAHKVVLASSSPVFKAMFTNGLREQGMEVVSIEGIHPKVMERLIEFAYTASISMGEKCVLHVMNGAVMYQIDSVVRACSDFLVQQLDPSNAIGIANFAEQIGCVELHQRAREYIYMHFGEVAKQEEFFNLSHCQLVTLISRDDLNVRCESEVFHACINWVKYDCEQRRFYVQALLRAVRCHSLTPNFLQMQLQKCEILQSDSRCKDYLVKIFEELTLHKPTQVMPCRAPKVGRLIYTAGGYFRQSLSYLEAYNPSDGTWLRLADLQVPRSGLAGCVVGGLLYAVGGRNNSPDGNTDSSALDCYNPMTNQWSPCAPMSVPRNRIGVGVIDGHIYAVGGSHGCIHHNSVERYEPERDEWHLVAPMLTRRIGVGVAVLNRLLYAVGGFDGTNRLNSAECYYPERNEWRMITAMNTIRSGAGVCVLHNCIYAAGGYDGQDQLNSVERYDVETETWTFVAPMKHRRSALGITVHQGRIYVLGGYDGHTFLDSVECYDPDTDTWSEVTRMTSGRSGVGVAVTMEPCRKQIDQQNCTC
Sequence of Keap1/Nrf2 (Homo sapiens) (Q16236 whole entry, looked up): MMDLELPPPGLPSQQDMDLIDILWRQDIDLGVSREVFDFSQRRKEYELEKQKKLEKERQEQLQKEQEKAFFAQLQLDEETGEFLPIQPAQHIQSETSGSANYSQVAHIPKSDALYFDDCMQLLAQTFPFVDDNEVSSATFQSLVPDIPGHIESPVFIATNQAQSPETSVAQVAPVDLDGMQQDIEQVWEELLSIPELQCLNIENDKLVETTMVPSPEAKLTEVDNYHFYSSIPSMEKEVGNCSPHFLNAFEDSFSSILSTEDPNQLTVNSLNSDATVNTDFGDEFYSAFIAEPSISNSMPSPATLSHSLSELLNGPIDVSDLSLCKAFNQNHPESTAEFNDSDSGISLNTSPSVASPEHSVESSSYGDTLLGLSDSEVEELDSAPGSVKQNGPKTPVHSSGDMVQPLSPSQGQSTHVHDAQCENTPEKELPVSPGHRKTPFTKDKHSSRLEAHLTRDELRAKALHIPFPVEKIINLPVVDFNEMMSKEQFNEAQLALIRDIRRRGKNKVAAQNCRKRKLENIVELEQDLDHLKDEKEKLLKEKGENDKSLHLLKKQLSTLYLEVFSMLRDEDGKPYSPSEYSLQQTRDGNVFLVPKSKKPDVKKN
Sequence of Keap1/Nrf2 (Q16236 whole entry): as the sequence (Q16236 whole entry, looked up) above
Sequence of Keap1/Nrf2 (Q14145 whole entry): as the sequence (Q14145 whole entry, looked up) above
Sequence of CYP2C19 (P33261 whole entry): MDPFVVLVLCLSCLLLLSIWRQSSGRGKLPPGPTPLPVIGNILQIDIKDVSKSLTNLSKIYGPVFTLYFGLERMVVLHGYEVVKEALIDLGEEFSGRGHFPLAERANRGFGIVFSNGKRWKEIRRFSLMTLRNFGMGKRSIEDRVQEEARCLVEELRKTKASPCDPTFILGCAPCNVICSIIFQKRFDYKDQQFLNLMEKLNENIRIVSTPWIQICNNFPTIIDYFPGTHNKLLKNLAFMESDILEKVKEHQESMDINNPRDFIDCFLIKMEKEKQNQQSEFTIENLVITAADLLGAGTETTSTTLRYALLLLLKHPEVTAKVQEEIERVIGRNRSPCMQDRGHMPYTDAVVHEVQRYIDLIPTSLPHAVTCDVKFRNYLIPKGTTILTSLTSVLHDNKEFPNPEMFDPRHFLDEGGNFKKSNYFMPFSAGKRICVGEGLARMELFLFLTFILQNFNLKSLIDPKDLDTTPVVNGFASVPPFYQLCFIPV

SMILES: CN1CCN(C(=O)COc2ccc(C(=O)/C=C/c3ccccc3C(F)(F)F)cc2)CC1.Cl
- remaining at 0.5 h [1]: > 100%
- activity (CYP2C19): 79.3%
- EC50 (Keap1/Nrf2): 630 nM
- Activity [2]: Dose-dependent effect
- remaining at 0.5 h [3]: 16.1%
- Activity [4]: Dose-dependent effect
- activity (CYP2D6): > 100%
- fold change (FC) [5]: > 15
- Activity [6]: 100%
